# Test results taken from ChEMBL document CHEMBL1142002, “Design, synthesis and biological evaluation of novel bicyclic beta-lactams as potential antimalarials” (Bioorg Med Chem Lett, 2005).
# What was measured:
# Plasmodium falciparum [1] = assay: (§1) In vitro antimalarial activity for chloroquine-resistant Plasmodium falciparum in schizont maturation assay; format: functional, organism-based
# How it was run: (§2)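 P. falciparum (lab chloroquine-sensitive strains; resistant field isolate from Jagadalpur patients) in O+ human RBCs, RPMI 1640 + 10% human serum, 37 °C, 5% CO2; sorbitol-synchronized rings at 2% in erythrocytes. Double dilutions, duplicate wells, 24 h. Giemsa smears: mature schizonts counted among 200 asexual parasites; inhibition = (1 − Nt/Nc) × 100.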
# Plasmodium falciparum [2] = assay: (§3) In vitro antimalarial activity for chloroquine-sensitive Plasmodium falciparum in schizont maturation assay; format: functional, organism-based; how it was run: as §2
# Plasmodium falciparum [3] = assay: as §1; format: functional; how it was run: as §2
# Plasmodium falciparum [4] = assay: as §3; format: functional
# How it was run: (§4)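 Chloroquine-sensitive P. falciparum, sorbitol-synchronized ring stages, cultured in O+ human RBCs in RPMI 1640 with 10% human serum at 37 °C under 5% CO2. Duplicate wells held erythrocytes at 2% ring-stage parasitaemia across double dilutions of compound. After 24 h, Giemsa smears were scored for mature schizonts among 200 asexual parasites. Inhibition was calculated as (1 − Nt/Nc)×100 against medium-only controls.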
# Plasmodium falciparum [5] = assay: In vitro antimalarial activity as schizont maturation against drug-resistant Plasmodium falciparum; format: functional; how it was run: as §2
# Plasmodium falciparum [6] = assay: In vitro antimalarial activity as schizont maturation against drug-sensitive Plasmodium falciparum; format: functional; how it was run: as §4
SMILES,IC50 (Plasmodium falciparum [1]) [µM],IC50 (Plasmodium falciparum [2]) [µM],IC90 (Plasmodium falciparum [3]) [µM],IC99 (Plasmodium falciparum [3]) [µM],IC90 (Plasmodium falciparum [4]) [µM],IC99 (Plasmodium falciparum [4]) [µM],IC90 (Plasmodium falciparum [5]) [µM],IC90 (Plasmodium falciparum [6]) [µM]
O=C1NC2CCCC12 (stereo unspecified),12.4,13.5,34.5,48.7,31.9,42.2,–,–
O=C1C2CC=CC=CC2N1Cc1ccccc1 (stereo unspecified),1.8,1.8,2.9,3.3,2.8,3.2,–,–
O=C1NC2CCCCCCC12 (stereo unspecified),8.4,8.1,33.9,54.8,33.7,51.2,–,–
O=C1NC2CC/C=C\CCC12 (stereo unspecified),7.3,6.8,26.1,48.7,25.4,43.4,–,–
O=C1C2CCCCCCC2N1Cc1ccccc1 (stereo unspecified),7.9,8.1,19.4,27.4,18.8,25.2,–,–
O=C1C2CCCC2N1Cc1ccccc1 (stereo unspecified),7.4,6.5,12.4,14.5,11.2,12.3,–,–
O=C1C2CC=CCC2N1Cc1ccccc1 (stereo unspecified),1.6,1.5,6.1,6.4,5.6,6.1,–,–
O=C1NC2CC=CCC12 (stereo unspecified),8.7,9.1,21.2,25.3,19.3,23.2,–,–
O=C1NC2C=CC=CCC12 (stereo unspecified),4.6,–,15.4,24.8,14.5,20.1,–,–
O=C1C2CC/C=C\CCC2N1Cc1ccccc1 (stereo unspecified),5.8,5.4,11.4,14.5,10.7,13.3,–,–
CCN(CC)CCCC(C)Nc1ccnc2cc(Cl)ccc12 (stereo unspecified) [CHLOROQUINE],–,–,–,–,–,–,0.5,0.05
